From ChEMBL document CHEMBL1806428, “Design and synthesis of spiro derivatives of parthenin as novel anti-cancer agents” (Eur J Med Chem, 2011)

Key:
SW-620 = assay: Cytotoxicity against human SW620 cells assessed as cell growth after 48 hrs by sulforhodamine B assay; assay type: functional, cell-based; conditions: Homo sapiens, SW-620, 48 h
How it was run: (§1)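 Log-phase cells seeded at 10^4/well and allowed to attach for 24 h at 37 °C, 5% CO2. Exposed for 48 h to 0.1–100 (1:10 serial dilutions), four replicate wells per condition. Fixed with cold 50% TCA for 1 h at 4 °C, stained with sulforhodamine B, dye dissolved in Tris, OD read at 540 nm. Blank-subtracted growth expressed relative to untreated cells (100%); IC50 reported.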

DU-145 = assay: Cytotoxicity against human DU145 cells assessed as cell growth after 48 hrs by sulforhodamine B assay; assay type: functional, cell-based; conditions: Homo sapiens, DU-145, 48 h; how it was run: as §1
PC-3 = assay: Cytotoxicity against human PC3 cells assessed as cell growth after 48 hrs by sulforhodamine B assay; assay type: functional, cell-based; conditions: Homo sapiens, PC-3, 48 h; how it was run: as §1
[1] = Partition coefficient, log P of the compound; assay type: physicochemical; conditions: octanol/water

| Structure (SMILES) | logP [1] | IC50 (SW-620) | IC50 (DU-145) | IC50 (PC-3) |
| --- | --- | --- | --- | --- |
| C[C@H]1CC[C@@H]2[C@@H](OC(=O)[C@]23CN3c2ccccc2)[C@]2(C)C(=O)C=C[C@@]12O | 1.38 | 87.7 µM | 31.4 µM | 10.6 µM |
| C[C@H]1CC[C@@H]2[C@@H](OC(=O)[C@]23CN3c2cccc([N+](=O)[O-])c2)[C@]2(C)C(=O)C=C[C@@]12O | 1.31 | 61 µM | 30 µM | 10.1 µM |
| COc1cc(C2=NO[C@]3(C2)C(=O)O[C@@H]2[C@H]3CC[C@H](C)[C@]3(O)C=CC(=O)[C@@]23C)ccc1O | 0.75 | 88 µM | 71 µM | 16 µM |
| C[C@H]1CC[C@@H]2[C@@H](OC(=O)[C@]23CN3c2cccc(Cl)c2)[C@]2(C)C(=O)C=C[C@@]12O | 2.03 | 48.4 µM | 39.5 µM | 86.1 µM |
| COc1ccc(N2C[C@]23C(=O)O[C@@H]2[C@H]3CC[C@H](C)[C@]3(O)C=CC(=O)[C@@]23C)cc1 | 1.41 | 30 µM | 78 µM | 12 µM |
| C[C@H]1CC[C@@H]2[C@@H](OC(=O)[C@]23CC(c2ccc(O)cc2)=NO3)[C@]2(C)C(=O)C=C[C@@]12O | 0.932 | 89 µM | 93 µM | 20 µM |
| Cc1ccc(C2C[C@@]3(ON2c2ccccc2)C(=O)O[C@@H]2[C@H]3CC[C@H](C)[C@]3(O)C=CC(=O)[C@@]23C)cc1 (mixture of isomers) | 3.64 |  |  |  |
| COC(=O)c1cccc(N2C[C@]23C(=O)O[C@@H]2[C@H]3CC[C@H](C)[C@]3(O)C=CC(=O)[C@@]23C)c1 | 1.52 | 30 µM | 18.5 µM | 10.1 µM |
| C[C@H]1CC[C@@H]2[C@@H](OC(=O)[C@]23CC(c2cccc(Cl)c2)N(c2ccccc2)O3)[C@]2(C)C(=O)C=C[C@@]12O (mixture of isomers) | 3.87 |  |  |  |
| Cc1ccccc1N1C[C@]12C(=O)O[C@@H]1[C@H]2CC[C@H](C)[C@]2(O)C=CC(=O)[C@@]12C | 1.83 | 22 µM | 30 µM | 12.5 µM |
| Cc1ccc(C2=NO[C@]3(C2)C(=O)O[C@@H]2[C@H]3CC[C@H](C)[C@]3(O)C=CC(=O)[C@@]23C)cc1 | 1.86 | 2.5 µM | 14 µM | 14 µM |
| C[C@H]1CC[C@@H]2[C@@H](OC(=O)[C@]23CC(c2ccccc2Cl)=NO3)[C@]2(C)C(=O)C=C[C@@]12O | 2.09 | 9 µM | 19 µM | 12 µM |
| C[C@H]1CC[C@@H]2[C@@H](OC(=O)[C@]23CC(c2cccc([N+](=O)[O-])c2)=NO3)[C@]2(C)C(=O)C=C[C@@]12O | 1.37 | 49 µM | 51 µM | 55 µM |
| COc1ccc(C2C[C@@]3(ON2c2ccccc2)C(=O)O[C@@H]2[C@H]3CC[C@H](C)[C@]3(O)C=CC(=O)[C@@]23C)cc1 (mixture of isomers) | 3.25 |  |  |  |
| C[C@H]1CC[C@@H]2[C@@H](OC(=O)[C@]23CC(c2ccc(N(C)C)cc2)=NO3)[C@]2(C)C(=O)C=C[C@@]12O | 1.51 | 5.1 µM | 4.5 µM | 6.3 µM |
| COc1ccc(C2=NO[C@]3(C2)C(=O)O[C@@H]2[C@H]3CC[C@H](C)[C@]3(O)C=CC(=O)[C@@]23C)cc1OC | 1.06 | 86 µM | 84 µM | 25 µM |
| C[C@H]1CC[C@@H]2[C@@H](OC(=O)[C@]23CC(c2ccc(Cl)cc2)=NO3)[C@]2(C)C(=O)C=C[C@@]12O | 2.09 | 51 µM | 43 µM | 49 µM |
| Cc1cccc(N2C[C@]23C(=O)O[C@@H]2[C@H]3CC[C@H](C)[C@]3(O)C=CC(=O)[C@@]23C)c1 | 1.83 | 15 µM | 62.5 µM | 61.5 µM |
| C[C@H]1CC[C@@H]2[C@@H](OC(=O)[C@]23CN3c2ccccc2[N+](=O)[O-])[C@]2(C)C(=O)C=C[C@@]12O | 1.31 | 33 µM | 28 µM | 10 µM |

More lines, main results first:

| logP [1] | Structure (SMILES) | IC50 (SW-620) | IC50 (DU-145) | IC50 (PC-3) |
| --- | --- | --- | --- | --- |
| 2.67 | C[C@H]1CC[C@@H]2[C@@H](OC(=O)[C@]23CC(c2c(Cl)cccc2Cl)=NO3)[C@]2(C)C(=O)C=C[C@@]12O | 43 µM | 38 µM | 56 µM |
| 1.37 | C[C@H]1CC[C@@H]2[C@@H](OC(=O)[C@]23CC(c2ccc([N+](=O)[O-])cc2)=NO3)[C@]2(C)C(=O)C=C[C@@]12O | 9 µM | 7 µM | 12 µM |
| 1.57 | C[C@H]1CC[C@@H]2[C@@H](OC(=O)[C@]23CC(c2ccccc2F)=NO3)[C@]2(C)C(=O)C=C[C@@]12O | 11 µM | 24 µM | 8.2 µM |
| 1.86 | Cc1cccc(C2=NO[C@]3(C2)C(=O)O[C@@H]2[C@H]3CC[C@H](C)[C@]3(O)C=CC(=O)[C@@]23C)c1 | 15 µM | 28 µM | 66.6 µM |
| 1.17 | C[C@H]1CC[C@@H]2[C@@H](OC(=O)[C@]23CC(c2ccc(C#N)cc2)=NO3)[C@]2(C)C(=O)C=C[C@@]12O | 53 µM | 26 µM | 32 µM |
| 1.57 | C[C@H]1CC[C@@H]2[C@@H](OC(=O)[C@]23CC(c2ccc(F)cc2)=NO3)[C@]2(C)C(=O)C=C[C@@]12O | 3.6 µM | 13 µM | 27 µM |
| 4 | C[C@H]1CC[C@@H]2[C@@H](OC(=O)[C@]23CC(c2ccc(Br)cc2)N(c2ccccc2)O3)[C@]2(C)C(=O)C=C[C@@]12O (mixture of isomers) |  |  |  |
| 2.22 | C[C@H]1CC[C@@H]2[C@@H](OC(=O)[C@]23CC(c2ccccc2Br)=NO3)[C@]2(C)C(=O)C=C[C@@]12O | 44 µM | 18 µM | 51 µM |
| 3.25 | COc1cccc(C2C[C@@]3(ON2c2ccccc2)C(=O)O[C@@H]2[C@H]3CC[C@H](C)[C@]3(O)C=CC(=O)[C@@]23C)c1 (mixture of isomers) |  |  |  |
| 1.37 | C[C@H]1CC[C@@H]2[C@@H](OC(=O)[C@]23CC(c2ccccc2[N+](=O)[O-])=NO3)[C@]2(C)C(=O)C=C[C@@]12O | 40 µM | 34 µM | 37 µM |
| 1.41 | C[C@H]1CC[C@@H]2[C@@H](OC(=O)[C@]23CC(c2ccccc2)=NO3)[C@]2(C)C(=O)C=C[C@@]12O | 45.4 µM | 39.8 µM | 46 µM |
| 3.42 | C[C@H]1CC[C@@H]2[C@@H](OC(=O)[C@]23CC(c2c(F)cccc2F)N(c2ccccc2)O3)[C@]2(C)C(=O)C=C[C@@]12O (mixture of isomers) |  |  |  |
| 3.87 | C[C@H]1CC[C@@H]2[C@@H](OC(=O)[C@]23CC(c2ccc(Cl)cc2)N(c2ccccc2)O3)[C@]2(C)C(=O)C=C[C@@]12O (mixture of isomers) |  |  |  |
| 3.64 | Cc1ccccc1C1C[C@@]2(ON1c1ccccc1)C(=O)O[C@@H]1[C@H]2CC[C@H](C)[C@]2(O)C=CC(=O)[C@@]12C (mixture of isomers) |  |  |  |
